The text below walks through data of ChEMBL document CHEMBL1131578, “Design of a new class of orally active fibrinogen receptor antagonists” (J Med Chem, 1998).

Series [1] addresses T1, Integrin alpha-IIb/beta-3 (Homo sapiens, UniProt P05106+P08514). Briefly: Ability to inhibit the aggregation of fixed human platelets. Format: functional. The method in brief: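 Human gel-filtered platelets activated with α-thrombin 1 U/mL (final) for 2 min at room temperature, then thrombin inhibitor 20 μM, fixed in 0.5% paraformaldehyde for 30 min, washed and resuspended at 2×10^8 cells/mL in Tyrode's-HSA. Compound preincubated 1 min with the suspension. Rate relative to no-antagonist control; IC50 calculated.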
Target sequence in this assay (P05106 27-788 limits assumed): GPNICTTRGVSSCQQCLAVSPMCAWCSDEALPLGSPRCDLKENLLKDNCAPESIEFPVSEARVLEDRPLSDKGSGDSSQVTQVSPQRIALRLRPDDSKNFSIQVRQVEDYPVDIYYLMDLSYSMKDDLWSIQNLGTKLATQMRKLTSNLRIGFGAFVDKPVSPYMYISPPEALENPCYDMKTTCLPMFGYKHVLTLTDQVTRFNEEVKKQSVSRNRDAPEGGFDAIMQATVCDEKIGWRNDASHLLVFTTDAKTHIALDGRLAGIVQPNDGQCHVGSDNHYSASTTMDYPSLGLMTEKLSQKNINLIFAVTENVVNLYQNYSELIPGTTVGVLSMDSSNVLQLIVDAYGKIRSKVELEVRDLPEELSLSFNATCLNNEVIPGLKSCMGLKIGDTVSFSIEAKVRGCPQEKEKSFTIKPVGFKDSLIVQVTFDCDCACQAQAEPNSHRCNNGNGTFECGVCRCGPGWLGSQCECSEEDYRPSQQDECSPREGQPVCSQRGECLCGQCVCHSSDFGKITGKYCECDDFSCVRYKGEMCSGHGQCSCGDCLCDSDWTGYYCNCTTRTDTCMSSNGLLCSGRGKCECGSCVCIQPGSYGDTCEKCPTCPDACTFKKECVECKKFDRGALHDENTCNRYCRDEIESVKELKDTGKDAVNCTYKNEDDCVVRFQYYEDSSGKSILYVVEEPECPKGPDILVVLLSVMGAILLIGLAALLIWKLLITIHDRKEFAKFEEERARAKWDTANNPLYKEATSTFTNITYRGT
Target sequence in this assay (P08514 32-887 limits assumed): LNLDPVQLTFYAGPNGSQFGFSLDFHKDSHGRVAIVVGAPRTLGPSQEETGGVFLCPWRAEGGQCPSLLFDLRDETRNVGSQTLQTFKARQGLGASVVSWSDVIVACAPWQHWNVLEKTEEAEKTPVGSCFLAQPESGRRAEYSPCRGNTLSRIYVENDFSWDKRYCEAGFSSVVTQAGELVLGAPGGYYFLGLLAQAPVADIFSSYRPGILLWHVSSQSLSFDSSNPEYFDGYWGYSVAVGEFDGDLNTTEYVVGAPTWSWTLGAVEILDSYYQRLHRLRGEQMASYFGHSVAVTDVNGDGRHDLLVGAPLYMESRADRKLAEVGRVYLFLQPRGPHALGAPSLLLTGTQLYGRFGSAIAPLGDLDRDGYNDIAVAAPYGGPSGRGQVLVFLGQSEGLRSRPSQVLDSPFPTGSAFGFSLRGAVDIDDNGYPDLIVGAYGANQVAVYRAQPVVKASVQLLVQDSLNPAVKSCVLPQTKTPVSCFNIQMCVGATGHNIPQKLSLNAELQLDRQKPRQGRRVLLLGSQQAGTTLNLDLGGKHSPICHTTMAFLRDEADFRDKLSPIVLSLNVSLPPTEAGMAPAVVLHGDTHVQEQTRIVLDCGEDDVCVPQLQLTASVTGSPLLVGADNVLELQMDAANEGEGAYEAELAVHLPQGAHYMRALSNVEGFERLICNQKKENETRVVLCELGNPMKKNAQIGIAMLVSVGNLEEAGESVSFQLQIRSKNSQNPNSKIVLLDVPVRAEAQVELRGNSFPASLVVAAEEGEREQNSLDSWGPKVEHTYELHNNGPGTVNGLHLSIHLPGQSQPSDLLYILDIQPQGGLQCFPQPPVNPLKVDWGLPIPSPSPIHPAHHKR
Target sequence in this assay (P08514 891-1039 limits assumed): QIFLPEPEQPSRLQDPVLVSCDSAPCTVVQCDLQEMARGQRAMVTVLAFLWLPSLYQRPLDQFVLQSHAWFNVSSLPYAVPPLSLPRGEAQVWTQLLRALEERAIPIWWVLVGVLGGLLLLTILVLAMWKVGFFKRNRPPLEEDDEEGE

The target in series [2] is T1, Integrin alpha-IIb/beta-3. The series can be described thus: Inhibition of radiolabeled fibrinogen binding to activated human platelets. Format: functional. The method in brief:
(§1)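 Washed human platelets at 1×10^8/mL in Tyrode's buffer, run in duplicate. Inhibitor and labelled fibrinogen added before agonist, either TRAP (SFLLRN-NH2) 100 μM or ADP 10 μM. Incubated 30 min at room temperature, spun through a 20% sucrose cushion, pellet γ-counted. IC50 determined.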
Target sequence in this assay (P05106 27-788 limits assumed): as the sequence (P05106 27-788 limits assumed) above
Target sequence in this assay (P08514 32-887 limits assumed): as the sequence (P08514 32-887 limits assumed) above
Target sequence in this assay (P08514 891-1039 limits assumed): as the sequence (P08514 891-1039 limits assumed) above

The target in series [3] is T1, Integrin alpha-IIb/beta-3. Briefly: Inhibition of ex vivo platelet aggregation after 1 hr treatment. Format: functional. The note with it: concentration not given here. Put shortly: (§2)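 Mongrel dogs of either sex dosed by intragastric gavage, compound dissolved in deionized water. Citrated venous blood drawn 10 min predose and at 1, 3, 6, 12 and 24 h. PRP adjusted to 300 000 platelets/μL, stirred at 37 °C, primed with epinephrine 1 μM, then ADP 10 μM added. Light-transmission slope read in duplicate, expressed as % decrease versus predose PRP. Mean of at least two dogs per dose.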

In series [4] the target is T1, Integrin alpha-IIb/beta-3. Briefly: Inhibition of ex vivo platelet aggregation after 3 hr treatment. It counts as functional. The note with it: concentration not given here. Put shortly: as §2
For series [5], the target named is T1, Integrin alpha-IIb/beta-3. The series can be described thus: Inhibition of ex vivo platelet aggregation after 6 hr treatment. Format: functional. The note with it: concentration not given here. Put shortly: as §2
Series [6] can be described thus: Compound was evaluated for the rate of degradation by Carboxypeptidase A. It counts as ADME. The method in brief: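 Bovine pancreatic carboxypeptidase A diluted in 5% LiCl, activity checked with hippuryl-L-phenylalanine. Substrate made up at 1.0 mM in 0.05 M Tris with 1.0 M NaCl, pH 7.5, then combined with enzyme (2.0 units total). Incubated 60 min at room temperature, with hydrolysis followed by HPLC every 9 min. Rate of hydrolysis normalized to 1 unit of enzyme.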

For series [7], the target named is T1, Integrin alpha-IIb/beta-3. Briefly: Inhibition of radiolabeled fibrinogen binding to activated human platelets. It counts as functional. The method in brief:
as §1
Target sequence in this assay (P05106 27-788 limits assumed): as the sequence (P05106 27-788 limits assumed) above
Target sequence in this assay (P08514 32-887 limits assumed): as the sequence (P08514 32-887 limits assumed) above
Target sequence in this assay (P08514 891-1039 limits assumed): as the sequence (P08514 891-1039 limits assumed) above

Series [8] addresses Integrin alpha-V/beta-3 (Homo sapiens). The series can be described thus: Inhibition of HUVEC adhesion to fibrinogen-coated plates.
Series [9] shares this target. The series can be described thus: Inhibition of HUVEC adhesion to fibronectin-coated plates.
For series [10] the target is unchanged. The series can be described thus: Inhibition of HUVEC adhesion to vitronectin-coated plates.
The target in series [11] is T1, Integrin alpha-IIb/beta-3. The series can be described thus: Percent inhibition of ex vivo platelet aggregation after 1 hour of administration. Format: functional, organism-based. The note with it: concentration not given here. The method in brief: as §2
In series [12] the target is T1, Integrin alpha-IIb/beta-3. Briefly: Percent inhibition of ex vivo platelet aggregation after 3 hours of administration. It counts as functional, organism-based. The note with it: concentration not given here. The method in brief:
as §2

For series [13], the target named is T1, Integrin alpha-IIb/beta-3. Briefly: Percent inhibition of ex vivo platelet aggregation after 6 hours of administration. Format: functional, organism-based. The note with it: concentration not given here. Put shortly: as §2

Molecules are shown by their SMILES. Residues, ends and D or L forms follow the SMILES beside them. Bounds are passed on as bounds.

As a reminder, the IC50 is the concentration at which inhibition is half-maximal. Read a low IC50 as higher potency. For the molecule `CCN(CC(=O)N[C@@H](CC(=O)O)C(=O)N[C@H](C(=O)O)C(C)C)C(=O)CCCCC1CCNCC1`, the IC50 in [1] amounted to 0.21 µM.
In the case of `CCN(CC(=O)N[C@@H](CC(=O)O)C(=O)N[C@H](C(=O)O)C(C)C)C(=O)CCCCCNC(=N)N`, in series [1], the IC50 came to 0.47 µM.
In [1], `CC(C)[C@H](NC(=O)[C@H](CC(=O)O)NC(=O)CNC(=O)[C@@H](N)CCCNC(=N)N)C(=O)O` (H-RGDV-OH) gave an IC50 of 10 µM.
`CCN(CC(=O)N[C@@H](CC(=O)O)C(=O)N[C@H](C(=O)O)C(C)C)C(=O)CCC1CCNCC1` gave an IC50 in [1] of 0.77 µM.
The same measure, in the same setting: next, `CCN(CC(=O)N[C@@H](CC(=O)O)C(=O)N[C@H](CC1CCCCC1)C(=O)O)C(=O)CCCC1CCNCC1`: 1.37 µM.
For `CCOC(=O)[C@H](CC1CCCCC1)NC(=O)[C@H](CC(=O)O)NC(=O)CN(CC)C(=O)CCCC1CCNCC1`, the IC50 was determined as 0.064 µM in series [1] and 0.016 µM in series [2].
In turn, `CCN(CC(=O)N[C@@H](CC(=O)O)C(=O)N[C@H](C(=O)O)C1CCCCC1)C(=O)CCCC1CCNCC1` had an IC50 in series [1] of 0.032 µM.
One may read the inhibition as the drop in the measured response relative to a control, in per cent. Read a low inhibition as a response near the control. As to `CCN(CC(=O)N[C@@H](CC(=O)O)C(=O)N[C@H](C(=O)O)C(C)C)C(=O)CCCCN=C(N)N`, the values for the inhibition in series [3], in series [4] and in series [5] were 23%, 0% and 0%, respectively.
`CCN(CC(=O)N[C@@H](CC(=O)O)C(=O)N[C@@H](CC1CCC2CCCCC2C1)C(=O)O)C(=O)CCCC1CCNCC1` (stereo partly specified) yielded an IC50 in series [1] of 0.096 µM.
In turn, `CCN(CC(=O)N[C@@H](CC(=O)O)C(=O)N[C@@H](CC1CCCCC1)C(=O)O)C(=O)CCCC1CCNCC1` had an Activity in series [6] of 0.6 nmol/min/unit. In addition, the IC50 in series [7] is 0.017 µM; in series [1], 0.026 µM; in series [8], 1010 µM; in series [9], greater than 1750 µM; in series [10], greater than 1650 µM.
Turning to `CCN(CC(=O)N[C@@H](CC(=O)O)C(=O)N[C@@H](CC1CCCC2CCCCC21)C(=O)O)C(=O)CCCC1CCNCC1` (stereo partly specified), the figures for the IC50 in [1] and in series [2] were 0.019 µM and 0.011 µM, respectively.
As for `CCN(CC(=O)N[C@@H](CC(=O)O)C(=O)N[C@@H](CC1CCCCC1)C(N)=O)C(=O)CCCC1CCNCC1`, the IC50 in [7] is 0.028 µM; in [1] it was 0.097 µM; in [8], greater than 2350 µM; in [9], greater than 2400 µM.
Consider `CCN(CC(=O)N[C@@H](CC(=O)O)C(=O)N[C@@H](Cc1ccc2ccccc2c1)C(=O)O)C(=O)CCCC1CCNCC1`, for which the IC50 in [7] came out at 0.022 µM.
In [1], `CCN(CC(=O)N[C@@H](CC(=O)O)C(=O)N[C@@H](CO)CC1CCCCC1)C(=O)CCCC1CCNCC1` registered an IC50 of 0.129 µM.
Molecule `CCN(CC(=O)N[C@@H](CC(=O)O)C(=O)N[C@@H](Cc1ccccc1)C(=O)O)C(=O)CCCC1CCNCC1` displayed an IC50 in series [1] of 0.064 µM.
In [6], `CCN(CC(=O)N[C@@H](CC(=O)O)C(=O)N[C@@H](Cc1cccc2ccccc12)C(=O)O)C(=O)CCCC1CCNCC1` returned an Activity of 3.1 nmol/min/unit. Besides, the IC50 in series [7] stood at 0.022 µM; in [1] it was 0.11 µM.
With `CCN(CC(=O)N[C@@H](CC(=O)O)C(=O)N[C@@H](C(=O)O)C(C)C)C(=O)CCCC1CCNCC1`, the results for the IC50 in series [1] and in [2] were 0.72 µM and 0.26 µM, respectively.
Molecule `CCCC[C@H](NC(=O)[C@H](CC(=O)O)NC(=O)CN(CC)C(=O)CCCC1CCNCC1)C(=O)O` came in with an Activity in [6] of 7.4 nmol/min/unit. Further, the IC50 turned out to be 0.13 µM in [1] and 0.011 µM in [2].
Molecule `CCN(CC(=O)N[C@@H](CC(=O)O)C(=O)N[C@@H](CCCC1CCCCC1)C(=O)O)C(=O)CCCC1CCNCC1` returned an IC50 in series [1] of 0.053 µM.
Regarding `CCN(CC(=O)N[C@@H](CC(=O)O)C(=O)NCCC1CCCCC1)C(=O)CCCC1CCNCC1`, the IC50 in series [7] came out at 0.01 µM; in series [1], 0.072 µM.
`CCN(CC(=O)N[C@@H](CC(=O)O)C(=O)N[C@@H](CC1CCCC1)C(=O)O)C(=O)CCCC1CCNCC1` returned an IC50 in series [1] of 0.047 µM.
For `CCN(CC(=O)N[C@@H](CC(=O)O)C(=O)N[C@H](C(=O)O)C(C)C)C(=O)CCCC1CCNCC1`, the results for the inhibition in series [11], in series [12] and in series [13] were 80%, 66% and 20%, respectively. The IC50 was determined as 0.027 µM in [1] and 0.008 µM in [2].
As for `CCN(CC(=O)N[C@@H](CC(=O)O)C(=O)N[C@@H](CCC1CCCCC1)C(=O)O)C(=O)CCCC1CCNCC1`, the IC50 in series [7] is 0.011 µM; in series [1], 0.031 µM; in [8] (huvec) it was 1930 µM; in [9] (huvec), greater than 2400 µM; in [10] (huvec), greater than 2500 µM.
Consider `CC(C)[C@H](NC(=O)[C@H](CC(=O)O)NC(=O)CNC(=O)CCCC1CCNCC1)C(=O)O`, for which the inhibition was 47% in series [11] and 0% in [12]. In series [1], this molecule came in with an IC50 of 1.06 µM.
In the case of `CCN(CC(=O)N[C@@H](CC(=O)O)C(=O)N[C@@H](CC(C)(C)C)C(=O)O)C(=O)CCCC1CCNCC1`, the figures for the IC50 in [1] and in series [2] were 0.082 µM and 0.072 µM, respectively.
For `CCN(CC(=O)N[C@@H](CC(=O)O)C(=O)N[C@@H](CC1CCCCCCC1)C(=O)O)C(=O)CCCC1CCNCC1`, the midpoint of inhibition in [1], the IC50, lay at 0.078 µM.
As for `CCN(CC(=O)N[C@@H](CC(=O)O)C(=O)N[C@@H](CC1CCCCCC1)C(=O)O)C(=O)CCCC1CCNCC1`, in series [1], the IC50 was 0.032 µM.
